Compound activity: PubChem, several laboratories
SR-BI DiI-HDL act: enhances SR-BI lipid uptake from DiI-HDL | activation, % at 12.5 µM | CHO ldlA[mSR-BI] cells, DiI-HDL uptake fluorescence, 3 h; 100 = double the neutral-control signal | AID 504775 | hit rate 0.096% among 320,000;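 active means mean replicate activation of at least 60% and every replicate at or above 60%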;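 further: 0% = median plate neutral-control signal and 100% = twice that signal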
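Assay system: CHO ldlA[mSR-BI] cells, LDL receptor-null, SR-BI overexpressing; medium: Ham's F12 with 0.5% BSA, HEPES 25 mM, pH 7.4; also added: DiI-HDL 10 µg/mL; timing: 3 h uptake period with compound, 37 °C; signal: DiI fluorescence, bottom read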
SMARCA2 activ: SMARCA2 function activation, primary screen. MG213 cells, MMTV-luciferase reporter, dexamethasone, overnight. activation, % at 9.1 µM. hit rate 1% among 370,000; in the data active means activation above about 7.8%;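 further: 0% = vehicle wells and 100% = reference activator wells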
Hep lipid drop: hepatic lipid droplet formation modulation | inhibition, % at 6.5 µM | hit rate 0.4% among 240,000 | AML12 mouse hepatocytes, oleate lipid droplets, BODIPY imaging;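 active means lipid droplet intensity inhibited by at least 50%, with more than 500 cells counted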
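Test system: AML12 mouse liver cells; schedule: overnight exposure; technique: high-content imaging of BODIPY-stained droplets and DAPI nuclei; read-out: % inhibition of corrected integrated BODIPY droplet signal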
CR mimetic SO: caloric restriction mimetics inhibiting age-related superoxide in yeast; S. cerevisiae aged cells, superoxide DHE fluorescence; hits give low values; superoxide response (% of plate mean), % at 10 µM; hit rate 0.18% among 330,000;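 active means superoxide response under a set limit, about three screen SD below normal, cut at about 65% in these data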;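 further: yeast aged for seven days with compound at 30 °C before DHE staining; 100% = average MFI of all compound-treated wells on the plate with controls excluded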
AHR activator: human AHR activation. hit rate 2.5% among 320,000. activation, % at 5 µM. AHR-responsive luciferase reporter cells, luminescence. P35869; in the data active means activation above about 47%;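 further: 0% = vehicle wells and 100% = reference agonist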
Target sequence (P35869 whole entry, looked up): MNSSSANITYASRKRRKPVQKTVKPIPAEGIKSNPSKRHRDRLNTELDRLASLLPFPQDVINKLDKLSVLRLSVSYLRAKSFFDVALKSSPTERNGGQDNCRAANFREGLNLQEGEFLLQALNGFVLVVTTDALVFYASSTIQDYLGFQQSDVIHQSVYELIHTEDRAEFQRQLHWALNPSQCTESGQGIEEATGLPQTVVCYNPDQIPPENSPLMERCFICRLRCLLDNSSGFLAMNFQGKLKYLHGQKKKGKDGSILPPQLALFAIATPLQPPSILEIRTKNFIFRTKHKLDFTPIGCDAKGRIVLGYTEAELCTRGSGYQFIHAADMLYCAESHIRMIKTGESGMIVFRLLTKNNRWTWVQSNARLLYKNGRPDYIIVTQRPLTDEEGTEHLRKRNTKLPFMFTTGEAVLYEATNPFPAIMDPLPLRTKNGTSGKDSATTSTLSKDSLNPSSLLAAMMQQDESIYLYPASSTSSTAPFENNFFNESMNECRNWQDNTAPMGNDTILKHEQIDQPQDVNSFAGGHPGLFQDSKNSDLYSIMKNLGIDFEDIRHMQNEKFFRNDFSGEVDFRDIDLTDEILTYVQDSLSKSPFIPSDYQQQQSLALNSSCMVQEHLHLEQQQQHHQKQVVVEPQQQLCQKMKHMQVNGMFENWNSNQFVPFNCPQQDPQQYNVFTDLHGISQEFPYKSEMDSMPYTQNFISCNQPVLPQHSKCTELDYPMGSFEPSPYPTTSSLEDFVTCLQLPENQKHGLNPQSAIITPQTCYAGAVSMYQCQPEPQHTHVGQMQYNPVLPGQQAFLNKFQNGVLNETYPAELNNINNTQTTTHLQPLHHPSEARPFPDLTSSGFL
SR-BI HDL uptake: inhibitors of mouse SR-BI mediated HDL lipid uptake | hit rate 0.96% among 320,000 | inhibition, % at 12.5 µM | AID 488896 | ldlA[mSR-BI] CHO cells, DiI-HDL uptake fluorescence, 3 h | Q61009;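 active means mean replicate inhibition of at least 70% and a set share of replicates each scoring 70 or more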;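 further: 0% = median of neutral control wells and 100% = median of positive control wells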
SMARCA2 conf: SMARCA2 activation, confirmation screen; activation, % at 9.1 µM; hit rate 30% among 3,500; shares compounds with SMARCA2 activ; MG213 cells, MMTV-luciferase with dexamethasone, luminescence, overnight; MG213 cells expressing E1A, Rb sequestered; DMSO wells 0%, reference activator 100%;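 active means activation above its plate's cutoff, the mean activation of tested wells plus 3 SD, cut at about 7.9% in these data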
VP16 Luc act: GAL4-VP16 reporter activation counter-screen. shares compounds with SMARCA2 activ. HEK293 GAL4-VP16 pG5luc reporter, luciferase luminescence; scaled: DMSO wells 0%, SAHA wells 100%. activation, % at 9.1 µM. hit rate 41% among 3,500;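 active means activation above the solvent-only control well mean plus 3 SD, averaged across control plates, cut at about 5.2% in these data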
* hit, by the source's call; nt = not tested or not shown. This is a sample that favours compounds with a hit; in the whole collection about 4.3% have one here.

SMILES	SR-BI DiI-HDL act	SMARCA2 activ	Hep lipid drop	CR mimetic SO	AHR activator	SR-BI HDL uptake	SMARCA2 conf	VP16 Luc act
CN(Cc1ccc(F)cc1)C(=O)CN1C(=O)C2(OCCCO2)c2ccccc21	nt	-3	nt	nt	nt	nt	nt	nt
Cc1cccc2nc(=S)n(C(=O)c3ccco3)n12	0	8.6*	-13	97	13	0	7	14*
O=C(N/N=C/c1ccccn1)c1ccc(Br)cc1	6	12*	-19	106	13	-6	-8	25*
O=[N+]([O-])c1ccc(N=Nc2ncc[nH]2)cc1	3	8.0*	-1	101	nt	-3	-14	6.9*
COc1cc2c(C#CCCO)c(-c3ccc(C#N)cc3)oc(=O)c2cc1OC	-5	2	nt	94	6	5	nt	nt
CC(C)(C)c1ccc(-c2nnc(SCC(=O)Nc3cccc4ccccc34)n2Cc2ccco2)cc1	nt	-5	nt	nt	nt	nt	nt	nt
CCN1CCN(C(=O)c2cc3c(=O)n(C)c4ccccc4c3n2C)CC1	11	1	2	102	5	-11	nt	nt
CCOC(=O)c1c(NC(=O)c2nn(CC)cc2Br)sc(C)c1C	-30	-1	6	111	15	30	nt	nt
CCOC(=O)c1ccc2ncc(C(=O)OCC)c(NCc3ccco3)c2c1	-60	13*	nt	106	5	60	0	4
CC1=CC(=O)C(Sc2ccc(C)cc2)=CC1=O	nt	8.1*	nt	nt	nt	nt	-4	6.2*
COc1ccc(/C=N/N=C2/NC(=O)C(c3ccccc3)(c3ccccc3)S2)cc1	25	8.3*	10	121	-2	-25	-1	0
O=C(OCC(=O)N1CCCC1=O)c1nc(Cl)c(Cl)c(Cl)c1Cl	15	34*	10	88	26	-15	7	4
O=C(NCCc1ccccc1)NC1CCCCC1	14	11*	7	92	10	-14	9.0*	7.7*
FC(F)(F)c1ccccc1CN1CCCc2nc(-c3ccc(Br)cc3)ccc21	nt	5	nt	nt	nt	nt	nt	nt
O=C(COc1ccc(Cl)cc1)NCC(=O)N1CCC2(CC1)NCCc1[nH]cnc12	7	9.7*	-2	97	0	-7	3	2
CCOC(=O)N1CCN(S(=O)(=O)c2ccc(C(=O)Nc3sc4c(c3C#N)CCC4)cc2)CC1	-31	11*	nt	76	3	31	-2	1
c1ccc(N2CCN(c3nc4ccccc4n4cnnc34)CC2)cc1	-30	1	nt	93	39	30	nt	nt
CCCCCCCCN1C(=O)[C@@H](CC(=O)N2CCN(C(=O)c3ccco3)CC2)C[C@@]2(C(=O)OC)C1=C[C@H](C(C)C)O[C@@H]2C1CC1	nt	-1	nt	nt	nt	nt	nt	nt
COC(=O)[C@]12C[C@H](CC(=O)NCC34CC5CC(CC(C5)C3)C4)C(=O)N(CCC3=CCCCC3)C1=C[C@H](C1CCCC1)O[C@@H]2C	nt	-1	nt	nt	nt	nt	nt	nt
COc1ccc(N2C(=O)c3n[nH]c(C)c3C2c2ccccc2)cc1 (stereo unspecified)	nt	0	nt	nt	nt	nt	nt	nt
COc1ccc(-c2ccccc2C2Cc3nnccc3CN2)cc1 (stereo unspecified)	nt	3	nt	nt	nt	nt	nt	nt
CCN(CC)c1ccc2cc(C(=O)c3cccs3)c(=O)oc2c1	nt	8.3*	nt	nt	nt	nt	9.5*	1
CC1(C)CC(=O)N(CC(=O)N2CCN(Cc3ccc4c(c3)OCO4)CC2)c2ccccc2S1(=O)=O	nt	-7	nt	nt	nt	nt	nt	nt
C=CCOc1ccc(CNn2c(C)n[nH]c2=S)cc1OC	-2	3	nt	94	6	2	nt	nt
CCC(c1nc2ccccc2[nH]1)n1c(=O)c(-c2ccco2)nc2ccccc21 (stereo unspecified)	nt	-2	nt	nt	nt	nt	nt	nt
SMILES	SR-BI DiI-HDL act	SMARCA2 activ	Hep lipid drop	CR mimetic SO	AHR activator	SR-BI HDL uptake	SMARCA2 conf	VP16 Luc act
CSc1ccccc1NC(=O)c1cc(-c2ccc3c(c2)OCO3)on1	nt	10*	6	103	3	nt	6	2
CCOC(=O)C1=C(CN2CCOCC2)NC(=O)NC1c1cc(C)ccc1C (stereo unspecified)	-12	-2	-5	91	-1	12	nt	nt
O=C(CNC(=O)c1ccccc1C(=O)O)c1ccccc1	11	8.0*	nt	100	-6	-11	4	3
CCC(=O)Nc1c(C)nn(-c2ccc(C)c(C)c2)c1C	-6	-1	1	102	19	6	nt	nt
CCOC(=O)c1ccc(NC(=S)N(CCN(C)C)C(C)c2ccncc2)cc1 (stereo unspecified)	-11	11*	4	92	-2	11	-2	-1
CCOc1ccc(S(=O)(=O)N2CCC(C(=O)NCc3ccccc3CN3CCCC3)CC2)cc1	5	12*	nt	96	-1	-5	-2	1
COC(=O)C1=C(C)N(Cc2ccc(F)cc2)C(=S)NC1c1cccc(OC)c1 (stereo unspecified)	nt	8.6*	nt	nt	nt	nt	-4	1
COc1ccccc1/C=C/C(=O)Nc1ccc2c(c1)CCC2	-72	8.9*	41	105	22	72*	6	14*
CCc1c(-c2ccccc2Br)ncn1CCc1ccccc1OC	nt	-9	nt	nt	nt	nt	nt	nt
CCOC(=O)c1sc(Nc2ccc(Br)cc2)nc1C	-34	2	-12	95	14	34	nt	nt
CC(=O)c1ccc(-c2cnc3c(NC=O)cc(-c4ccc(N5CCN(C)CC5)cc4)cn23)cc1	nt	12*	nt	nt	nt	nt	16*	4
O=[N+]([O-])c1cccc(-c2noc(-c3cccs3)n2)c1	8	11*	2	92	26	-8	5	4
CCOc1ccc(NC(=O)NN2C(C)CCCC2C)cc1 (stereo unspecified)	-5	15*	-14	103	nt	5	-5	0
CCc1noc(C)c1C(=O)Nc1nc(-c2cc(C)ccc2C)c(C)s1	-28	-1	nt	95	1	28	nt	nt
Cc1ccc(OCC(=O)NCCO)cc1C	4	10*	-1	96	3	-4	1	5
Cc1ccc(O)c(C2=Nc3ccccc3N=C(c3cccc([N+](=O)[O-])c3)C2)c1	-32	8.7*	17	91	20	32	0	1
CCOC(=O)Cn1cc(CN2CCS(=O)(=O)N(Cc3ccccc3)C(C(=O)OC)C2)nn1 (stereo unspecified)	nt	-2	nt	nt	nt	nt	nt	nt
CCCCN(C)CCCNC(=O)c1cc(=O)[nH]c2ccc(S(=O)(=O)N3CCCCC3C)cc12 (stereo unspecified)	4	8.2*	1	91	0	-4	0	1
Fc1ccc2nc(Nc3ccccc3)sc2c1	-17	3	-1	86	26	17	nt	nt
Cc1ccc(NS(=O)(=O)c2c(C)nc3sccn3c2=O)cc1C	26	9.6*	3	97	0	-26	-3	-1
O=C1N=C(N2CCOCC2)SC1=Cc1ccco1	13	1	nt	nt	nt	-13	nt	nt
